In ChEMBL document CHEMBL3414452, “Synthesis and in vitro antiplasmodial evaluation of 7-chloroquinoline-chalcone and 7-chloroquinoline-ferrocenylchalcone conjugates” (Eur J Med Chem, 2015):

Columns and labels:
[1] = test system: Plasmodium falciparum; experiment: Antimalarial activity against CQ-resistant Plasmodium falciparum W2 assessed as parasite growth inhibition after 48 hrs by YOYO-1 dye based flow cytometry; type: functional, organism-based; conditions: W2, 48 h
Procedure, shortened: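 W2 strain cultured in RPMI-1640 with 10% human serum, sorbitol-synchronized (5%). Ring-stage microcultures exposed to a range of compound concentrations (DMSO ≤0.1% final; 0.1% DMSO controls) for 48 h. Fixed 48 h in 1% formaldehyde/PBS pH 7.4 at room temperature, stained with 1 nM YOYO-1 in 0.1% Triton X-100/PBS, and parasitemia read by flow cytometry. IC50 from nonlinear fit of duplicate experiments.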

[2] = Selectivity index, ratio of IC50 for human HeLa cells to IC50 for CQ-resistant Plasmodium falciparum W2; type: toxicity, cell-based; conditions: read-out: Ratio IC50
Procedure, shortened: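 Ratio of HeLa IC50 to W2 IC50. HeLa cells grown in DMEM with penicillin/streptomycin to 70% confluency, dosed from DMSO stocks, and incubated 24 h at 37 °C in CO2. Cells were then washed, trypsinized, stained with trypan blue for about 10 min at room temperature, and viable/dead cells counted by hemacytometer. IC50 fitted from counts.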

[3] = test system: HeLa; experiment: Cytotoxicity against human HeLa cells after 24 hrs by trypan blue dye exclusion assay; type: cell-based
Procedure, shortened: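 HeLa cells grown in DMEM with penicillin/streptomycin. Compound from DMSO stock was added once cultures reached 70% confluency, then incubated 24 h at 37 °C under CO₂. Cells were PBS-washed, detached with 0.25% trypsin for 5 min, and resuspended in PBS. Trypan blue was added for about 10 min at room temperature. Viable and dead cells were counted by hemacytometer, and IC₅₀ derived.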

| SMILES | IC50 [1] | selectivity ratio [2] | IC50 [3] |
| --- | --- | --- | --- |
| COc1ccc(C(=O)/C=C/c2ccc(OCC(=O)O)cc2)cc1 | > 10000 nM |  |  |
| O=C(O)COc1ccc(/C=C/C(=O)c2ccccc2)cc1 | > 10000 nM |  |  |
| O=Cc1ccc(OCC(=O)NCCNc2ccnc3cc(Cl)ccc23)cc1 | 419 nM |  |  |
| O=Cc1ccc(OCC(=O)NCCCNc2ccnc3cc(Cl)ccc23)cc1 | 73.4 nM |  |  |
| O=Cc1ccc(OCC(=O)NCCCCNc2ccnc3cc(Cl)ccc23)cc1 | 444 nM |  |  |
| O=Cc1ccc(OCC(=O)NCCCCCCNc2ccnc3cc(Cl)ccc23)cc1 | 875 nM |  |  |
| O=C(COc1ccc(/C=C/C(=O)c2ccccc2)cc1)NCCNc1ccnc2cc(Cl)ccc12 | 905 nM |  |  |
| O=C(COc1ccc(/C=C/C(=O)c2ccccc2)cc1)NCCCNc1ccnc2cc(Cl)ccc12 | 109 nM |  |  |
| O=C(COc1ccc(/C=C/C(=O)c2ccccc2)cc1)NCCCCNc1ccnc2cc(Cl)ccc12 | 139 nM |  |  |
| COc1ccc(C(=O)/C=C/c2ccc(OCC(=O)NCCNc3ccnc4cc(Cl)ccc34)cc2)cc1 | 379 nM |  |  |
| COc1ccc(C(=O)/C=C/c2ccc(OCC(=O)NCCCNc3ccnc4cc(Cl)ccc34)cc2)cc1 | 221 nM |  |  |
| COc1ccc(C(=O)/C=C/c2ccc(OCC(=O)NCCCCNc3ccnc4cc(Cl)ccc34)cc2)cc1 | 63 nM |  |  |
| COc1ccc(C(=O)/C=C/c2ccc(OCC(=O)NCCCCCCNc3ccnc4cc(Cl)ccc34)cc2)cc1 | 35.4 nM | 1130 | 40000 nM |
| O=C(O)COc1ccc(C(=O)/C=C/c2ccccc2)cc1 | > 10000 nM |  |  |
| COc1ccc(/C=C/C(=O)c2ccc(OCC(=O)O)cc2)cc1 | > 10000 nM |  |  |
| CC(=O)c1ccc(OCC(=O)NCCNc2ccnc3cc(Cl)ccc23)cc1 | 558 nM |  |  |
| CC(=O)c1ccc(OCC(=O)NCCCNc2ccnc3cc(Cl)ccc23)cc1 | 173 nM |  |  |
| CC(=O)c1ccc(OCC(=O)NCCCCNc2ccnc3cc(Cl)ccc23)cc1 | 148 nM |  |  |
| CC(=O)c1ccc(OCC(=O)NCCCCCCNc2ccnc3cc(Cl)ccc23)cc1 | 71.1 nM |  |  |
| O=C(COc1ccc(C(=O)/C=C/c2ccccc2)cc1)NCCNc1ccnc2cc(Cl)ccc12 | 840 nM |  |  |
| O=C(COc1ccc(C(=O)/C=C/c2ccccc2)cc1)NCCCNc1ccnc2cc(Cl)ccc12 | 46.3 nM |  |  |
| O=C(COc1ccc(C(=O)/C=C/c2ccccc2)cc1)NCCCCNc1ccnc2cc(Cl)ccc12 | 398 nM |  |  |
| O=C(COc1ccc(C(=O)/C=C/c2ccccc2)cc1)NCCCCCCNc1ccnc2cc(Cl)ccc12 | 4070 nM |  |  |
| COc1ccc(/C=C/C(=O)c2ccc(OCC(=O)NCCNc3ccnc4cc(Cl)ccc34)cc2)cc1 | 2740 nM |  |  |
| COc1ccc(/C=C/C(=O)c2ccc(OCC(=O)NCCCNc3ccnc4cc(Cl)ccc34)cc2)cc1 | 50.5 nM |  |  |
| COc1ccc(/C=C/C(=O)c2ccc(OCC(=O)NCCCCNc3ccnc4cc(Cl)ccc34)cc2)cc1 | 170 nM |  |  |
| COc1ccc(/C=C/C(=O)c2ccc(OCC(=O)NCCCCCCNc3ccnc4cc(Cl)ccc34)cc2)cc1 | 17.8 nM | 1400 | 25000 nM |
| C[C@@H]1CC[C@H]2[C@@H](C)C(=O)O[C@@H]3O[C@@]4(C)CC[C@@H]1[C@]32OO4 [ARTEMISININ] | 6.5 nM |  |  |
